In article PMC2151622 (The Journal of General Physiology, 2007):
Changes are numbered by the printed parent chain.

How the values were obtained:
Type in all cases: cell-based, rabbit
[1] = molecular target: T1, WT-EAAC1 (Oryctolagus cuniculus, UniProt P31597); conditions: 2 mM, NaSCN-based buffer
T1 sequence (P31597 1-524): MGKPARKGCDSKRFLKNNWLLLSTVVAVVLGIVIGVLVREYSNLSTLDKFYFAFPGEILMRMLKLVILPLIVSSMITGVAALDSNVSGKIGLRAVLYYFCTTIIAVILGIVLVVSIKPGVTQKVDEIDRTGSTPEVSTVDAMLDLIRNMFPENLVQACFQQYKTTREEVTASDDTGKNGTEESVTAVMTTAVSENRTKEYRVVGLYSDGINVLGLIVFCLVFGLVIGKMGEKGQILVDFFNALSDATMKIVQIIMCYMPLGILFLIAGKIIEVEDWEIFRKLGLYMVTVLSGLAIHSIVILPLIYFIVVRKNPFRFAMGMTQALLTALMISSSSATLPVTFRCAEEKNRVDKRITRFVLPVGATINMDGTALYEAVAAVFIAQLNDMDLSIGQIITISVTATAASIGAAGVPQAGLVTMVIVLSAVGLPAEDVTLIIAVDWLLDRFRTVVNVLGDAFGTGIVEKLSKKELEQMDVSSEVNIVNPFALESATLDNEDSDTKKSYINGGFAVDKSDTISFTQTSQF
Outline: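 Two-electrode voltage clamp of oocytes in buffer with all NaCl replaced by NaSCN, grounded through a 2% agarose/2 M KCl bridge. Compounds were 2 mM; TBOA (10 μM) was added to a stopped bath. Steps from −25 mV to −100…+40 mV. Net steady-state current (with minus without) was normalised to the L-aspartate current at +40 mV; mean ± SEM of 3 oocytes (L-aspartate n = 6).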

[2] = molecular target: T2, D444S-EAAC1 (Oryctolagus cuniculus, UniProt P31597, D444S); assay: Blockade of sodium-dependent transient currents; conditions: D444S; for Decay time of transient currents blocked: 10 mM compound, at −100 mV; for IC50: read-out: IC50 for substrates/blockers of charge movements, Xenopus oocytes, mean ± SEM
T2 sequence (P31597 1-524 D444S): T1 sequence (P31597 1-524) with D444S
Outline: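 Oocytes expressing the mutant were clamped in sodium ND96 and given 250-ms pulses from −25 mV to −100…+40 mV, with and without compound; TBOA was added to a stopped bath. Isolated transients (without minus with compound) were integrated at −100 and +40 mV and summed. Charge was normalised to 10 mM of each compound and Hill-fitted; 4–6 oocytes. Decay came from an exponential fit; 3–10 oocytes.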

[3] = molecular target: T3, D444C after MTSES (Oryctolagus cuniculus, UniProt P31597, D444C); assay: Blockade of transient currents; conditions: for Decay time of transient currents blocked: D444C after MTSES, 10 mM compound; for IC50: read-out: IC50 for substrates/blockers of charge movements, D444C after MTSES (2 mM), Xenopus oocytes, mean ± SEM
T3 sequence (P31597 1-524 D444C): T1 sequence (P31597 1-524) with D444C
Outline: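 Oocytes were injected with cRNA for His-tagged EAAC1 D444C and held by two-electrode voltage clamp at −25 mV, stepped from −100 to +40 mV in 10-mV steps of 250 ms each, in ND96 pH 7.5. MTSES (2 mM final) was added under clamp with flow stopped, reacted 2 min, then washed out 5 min. Transients were taken as buffer minus buffer+compound (10 mM) and decay times fitted to a first-order exponential; 3–10 oocytes.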

[4] = molecular target: T4, D444A mutant EAAC1 (Oryctolagus cuniculus, UniProt P31597, D444A); assay: Blockade of sodium-dependent transient currents; conditions: read-out: IC50 for substrates/blockers of charge movements, Xenopus oocytes, mean ± SEM
T4 sequence (P31597 1-524 D444A): T1 sequence (P31597 1-524) with D444A

[5] = molecular target: T2, D444S-EAAC1; assay: Substrate-induced steady-state transport currents in oocytes expressing D444S; conditions: 2 mM for L-aspartate and succinate, other concentrations not given

Row | Compound | Effect on the anion conductance [1] | Decay time of transient currents blocked [2] | IC50 [2] | Decay time of transient currents blocked [3] | IC50 [3] | IC50 [4] | Induction of steady-state transport currents [5]
1 | N[C@@H](CC(=O)O)C(=O)O [L-Aspartate, L-aspartate] | stimulated the anion conductance | 12.2 ± 0.6 ms | 130 ± 15 µM | 10.2 ± 0.4 ms | 112 ± 19 µM | 720 ± 80 µM | not observed
2 | O=C(O)CCC(=O)O [Succinate, succinate] | not seen | 9.9 ± 0.7 ms | 1340 ± 110 µM | 8.7 ± 1.5 ms | 716 ± 25 µM | 870 ± 110 µM | did not induce any steady-state currents
